Test results taken from ChEMBL document CHEMBL1153518 (J Med Chem, 2009).

Key:
[1] = test system: Human alphaherpesvirus 1; assay: Antiviral activity against HSV1 KOS infected in HEL cells assessed as inhibition of virus-induced cytopathicity; format: functional, organism-based; settings: Human alphaherpesvirus 1, KOS
Method in brief: (§1)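 Confluent human embryonic lung fibroblast monolayers inoculated with 100 CCID50 virus. After 1–2 h adsorption, residual virus was removed and cultures were incubated with varying compound concentrations. Cytopathicity was scored once untreated infected controls reached full cytopathicity.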

[2] = test system: Human alphaherpesvirus 2; assay: Antiviral activity against HSV2 G infected in HEL cells assessed as inhibition of virus-induced cytopathicity; format: functional, organism-based; settings: Human alphaherpesvirus 2, strain G; method in brief: as §1
[3] = test system: Human alphaherpesvirus 1; assay: Antiviral activity against acyclovir […]-resistant thymidine kinase-deficient HSV1 KOS infected in HEL cells assessed as inhibition of virus-induced cytopathicity; format: functional, organism-based; settings: Human alphaherpesvirus 1, KOS; method in brief: as §1
[4] = Cytotoxicity against HEL cells assessed as concentration required to cause alteration in cell alteration by microscopically; format: cell-based; settings: human
[5] = test system: Human immunodeficiency virus 1; assay: Antiviral activity against HIV1 3B/Lai infected in human CEM cells assessed as inhibition of virus-induced cytopathicity after 4 days; format: functional, organism-based; settings: Human immunodeficiency virus 1, 3B/Lai, CCRF-CEM, 96 h
Method in brief: (§2)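 Human CEM cells (~3 × 10^5 cells/mL) infected with 100 CCID50 per mL of HIV-1(IIIB) or HIV-2(ROD), then seeded into wells holding compound dilutions. Incubated 4 days at 37°C. Giant cell formation was scored microscopically.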

[6] = test system: Human immunodeficiency virus 2; assay: Antiviral activity against HIV2 ROD infected in human CEM cells assessed as inhibition of virus-induced cytopathicity after 4 days; format: functional, organism-based; settings: Human immunodeficiency virus 2, ISOLATE ROD, CCRF-CEM, 96 h; method in brief: as §2
[7] = test system: CCRF-CEM; assay: Cytotoxicity against human CEM cells assessed as decrease in cell viability; format: cell-based
[8] = test system: MT4; assay: Cytotoxicity against human MT4 cells assessed as decrease in cell viability; format: cell-based
Method in brief: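 MT-4 viability was measured by automated propidium iodide-based cell counting, enumerating total and dead cells in untreated and compound-treated cultures.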

[9] = test system: HEL; assay: Cytotoxicity against HEL cells assessed as inhibition of cell proliferation; format: cell-based; settings: Homo sapiens
[10] = test system: Human immunodeficiency virus 1; assay: Antiviral activity against HIV1 3B/Lai infected in human MT4 cells assessed as suppression of p24 production after 3 days; format: functional, organism-based; settings: Human immunodeficiency virus 1, 3B/Lai, MT4, 72 h
Method in brief: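 MT-4 cells (1 × 10^4 cells/mL) in fresh medium infected with X4LAI.04 stock, 10 μL (0.7 ng p24) per mL of cell suspension. Mixed with medium carrying compound dilutions and kept at 37°C. After 3 days, p24 was measured in culture supernatants.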

[11] = test system: MT4; assay: Cytotoxicity against human MT4 cells assessed as inhibition of cell proliferation; format: cell-based

## COC(=O)[C@@H](NP(=O)(OCCOCn1cnc2c(=O)[nH]c(N)nc21)Oc1cccc2ccccc12)C(C)C (some centres undefined)
[1]
  EC50: > 100 µM
[2]
  EC50: > 100 µM
[3]
  EC50: > 100 µM
[4]
  MCC: > 100 µM
[5]
  EC50: > 100 µM
[6]
  EC50: > 100 µM
[7]
  IC50: > 100 µM

## CC(C)[C@H](NP(=O)(OCCOCn1cnc2c(=O)[nH]c(N)nc21)Oc1ccccc1)C(=O)OCc1ccccc1 (some centres undefined)
[1]
  EC50: 2 µM
[2]
  EC50: 0.85 µM
[3]
  EC50: 7.5 µM
[4]
  MCC: > 100 µM
[5]
  EC50: > 50 µM
[6]
  EC50: > 50 µM
[7]
  IC50: ≥ 100 µM

## C[C@H](NP(=O)(OCCOCn1cnc2c(=O)[nH]c(N)nc21)Oc1cccc2ccccc12)C(=O)OCc1ccccc1 (some centres undefined)
[8]
  IC50: > 150 µM
[1]
  EC50: 2 µM
[2]
  EC50: 1.4 µM
[3]
  EC50: 10 µM
[4]
  MCC: ≥ 20 µM
[9]
  IC50: 20 µM
[5]
  EC50: 15 µM
[6]
  EC50: 8.9 µM
[10]
  EC50: 0.8 µM

## CCOC(=O)[C@@H](NP(=O)(OCCOCn1cnc2c(=O)[nH]c(N)nc21)Oc1cccc2ccccc12)C(C)C (some centres undefined)
[1]
  EC50: 51 µM
[2]
  EC50: 32 µM
[3]
  EC50: 42 µM
[4]
  MCC: > 100 µM
[5]
  EC50: > 100 µM
[6]
  EC50: > 100 µM
[7]
  IC50: > 100 µM

## CC(C)C[C@H](NP(=O)(OCCOCn1cnc2c(=O)[nH]c(N)nc21)Oc1ccccc1)C(=O)OCc1ccccc1 (some centres undefined)
[8]
  IC50: > 150 µM
[1]
  EC50: 0.8 µM
[2]
  EC50: 0.7 µM
[3]
  EC50: 1.4 µM
[4]
  MCC: > 100 µM
[5]
  EC50: > 20 µM
[6]
  EC50: > 20 µM
[11]
  CC50: 17 µM
[10]
  EC50: 0.8 µM
[7]
  IC50: > 20 µM

## CC(C)(NP(=O)(OCCOCn1cnc2c(=O)[nH]c(N)nc21)Oc1cccc2ccccc12)C(=O)OCc1ccccc1 (centres undefined)
[1]
  EC50: 2.4 µM
[2]
  EC50: 1.6 µM
[3]
  EC50: 3.2 µM
[4]
  MCC: > 50 µM
[9]
  IC50: > 100 µM
[5]
  EC50: ≥ 100 µM
[6]
  EC50: 79 µM
[7]
  IC50: > 100 µM

## Nc1nc2c(ncn2COCCOP(=O)(NC(Cc2ccccc2)C(=O)OCc2ccccc2)Oc2ccccc2)c(=O)[nH]1 (centres undefined)
[1]
  EC50: 17 µM
[2]
  EC50: 8 µM
[4]
  MCC: > 50 µM
[9]
  IC50: 87 µM
[5]
  EC50: 26 µM
[6]
  EC50: 34 µM
[10]
  EC50: 16 µM

## CN(C)/C=N/c1nc2c(ncn2COCCOP(=O)(Oc2ccccc2)N2CCC[C@H]2C(=O)OCc2ccccc2)c(=O)[nH]1 (some centres undefined)
[8]
  IC50: > 150 µM
[5]
  EC50: > 20 µM
[6]
  EC50: > 20 µM
[11]
  CC50: 90 µM
[10]
  EC50: 30 µM
[7]
  IC50: 45 µM

## CCCOC(=O)[C@H](C)NP(=O)(OCCOCn1cnc2c(=O)[nH]c(N)nc21)Oc1cccc2ccccc12 (some centres undefined)
[1]
  EC50: 5.5 µM
[2]
  EC50: 1.9 µM
[3]
  EC50: 16 µM
[4]
  MCC: ≥ 50 µM
[9]
  IC50: 68 µM
[5]
  EC50: 6.6 µM
[6]
  EC50: 24 µM
[10]
  EC50: 10 µM

## Nc1nc2c(ncn2COCCO)c(=O)[nH]1 [ACYCLOVIR]
[8]
  IC50: > 250 µM
[4]
  MCC: > 100 µM
[5]
  EC50: > 250 µM
[6]
  EC50: > 250 µM
[11]
  CC50: > 250 µM
[7]
  IC50: > 250 µM

## CC(C)(NP(=O)(OCCOCn1cnc2c(=O)[nH]c(N)nc21)Oc1ccccc1)C(=O)OCc1ccccc1 (centres undefined)
[8]
  IC50: > 150 µM
[1]
  EC50: 1.4 µM
[2]
  EC50: 0.8 µM
[3]
  EC50: 5.5 µM
[4]
  MCC: > 100 µM
[6]
  EC50: > 100 µM
[11]
  CC50: > 150 µM
[10]
  EC50: 7 µM
[7]
  IC50: > 100 µM

## COC(=O)[C@H](C)NP(=O)(OCCOCn1cnc2c(=O)[nH]c(N)nc21)Oc1cccc2ccccc12 (some centres undefined)
[8]
  IC50: 18.7 µM
[1]
  EC50: 16 µM
[2]
  EC50: 10 µM
[3]
  EC50: 79 µM
[4]
  MCC: > 50 µM
[9]
  IC50: > 100 µM
[5]
  EC50: 10 µM
[6]
  EC50: 13 µM
[11]
  CC50: > 150 µM
[10]
  EC50: 4.7 µM

## COC(=O)[C@H](NP(=O)(OCCOCn1cnc2c(=O)[nH]c(N)nc21)Oc1cccc2ccccc12)C(C)C (some centres undefined)
[1]
  EC50: > 100 µM
[2]
  EC50: > 100 µM
[3]
  EC50: > 100 µM
[4]
  MCC: > 100 µM
[5]
  EC50: > 100 µM
[6]
  EC50: > 100 µM
[7]
  IC50: > 100 µM

## C[C@H](NP(=O)(OCCOCn1cnc2c(=O)[nH]c(N)nc21)Oc1ccc(F)cc1)C(=O)OCc1ccccc1 (some centres undefined)
[1]
  EC50: 0.9 µM
[2]
  EC50: 0.5 µM
[3]
  EC50: 1.5 µM
[4]
  MCC: > 100 µM
[6]
  EC50: > 20 µM
[7]
  IC50: 76 µM

## Nc1nc2c(ncn2COCCOP(=O)(Oc2ccccc2)N2CCC[C@H]2C(=O)OCc2ccccc2)c(=O)[nH]1 (some centres undefined)
[1]
  EC50: > 100 µM
[2]
  EC50: > 100 µM
[3]
  EC50: > 100 µM
[4]
  MCC: > 100 µM
[9]
  IC50: > 100 µM
[5]
  EC50: > 20 µM
[6]
  EC50: > 20 µM
[7]
  IC50: > 100 µM

## Nc1nc2c(ncn2COCCOP(=O)(NCC(=O)OCc2ccccc2)Oc2ccccc2)c(=O)[nH]1 (centres undefined)
[1]
  EC50: 3 µM
[2]
  EC50: 0.8 µM
[3]
  EC50: 9 µM
[4]
  MCC: > 100 µM
[5]
  EC50: > 100 µM
[6]
  EC50: > 100 µM
[7]
  IC50: > 100 µM

## COC(=O)[C@@H](NP(=O)(OCCOCn1cnc2c(=O)[nH]c(/N=C/N(C)C)nc21)Oc1cccc2ccccc12)C(C)C (some centres undefined)
[8]
  IC50: > 150 µM
[5]
  EC50: > 100 µM
[6]
  EC50: > 100 µM
[11]
  CC50: > 150 µM
[10]
  EC50: > 150 µM
[7]
  IC50: > 100 µM

## CC(C)OC(=O)[C@H](C)NP(=O)(OCCOCn1cnc2c(=O)[nH]c(N)nc21)Oc1ccccc1 (some centres undefined)
[8]
  IC50: > 150 µM
[1]
  EC50: 10 µM
[2]
  EC50: 8.5 µM
[3]
  EC50: 27 µM
[4]
  MCC: > 50 µM
[9]
  IC50: > 100 µM
[6]
  EC50: > 100 µM
[11]
  CC50: > 150 µM
[10]
  EC50: > 150 µM
[7]
  IC50: > 100 µM

## CN(C)/C=N/c1nc2c(ncn2COCCOP(=O)(NC(C)(C)C(=O)OCc2ccccc2)Oc2ccccc2)c(=O)[nH]1 (centres undefined)
[8]
  IC50: > 150 µM
[5]
  EC50: > 100 µM
[6]
  EC50: > 100 µM
[11]
  CC50: > 150 µM
[10]
  EC50: 70 µM
[7]
  IC50: > 100 µM

## COC(=O)[C@H](C)NP(=O)(OCCOCn1cnc2c(=O)[nH]c(N)nc21)Oc1ccccc1 (some centres undefined)
[1]
  EC50: 20 µM
[2]
  EC50: 16 µM
[3]
  EC50: 79 µM
[4]
  MCC: > 100 µM
[5]
  EC50: 17 µM
[6]
  EC50: 26 µM
[10]
  EC50: 15 µM

## C[C@@H](NP(=O)(OCCOCn1cnc2c(=O)[nH]c(N)nc21)Oc1ccccc1)C(=O)OCc1ccccc1 (some centres undefined)
[1]
  EC50: 2 µM
[2]
  EC50: 1.4 µM
[3]
  EC50: 23 µM
[4]
  MCC: > 100 µM
[6]
  EC50: > 250 µM
[7]
  IC50: ≥ 250 µM

## CN(C)/C=N/c1nc2c(ncn2COCCOP(=O)(NC(C)(C)C(=O)OCc2ccccc2)Oc2cccc3ccccc23)c(=O)[nH]1 (centres undefined)
[8]
  IC50: 140 µM
[5]
  EC50: > 20 µM
[6]
  EC50: > 20 µM
[11]
  CC50: 45 µM
[10]
  EC50: 15 µM
[7]
  IC50: 40 µM

## CC[C@H](C)[C@H](NP(=O)(OCCOCn1cnc2c(=O)[nH]c(N)nc21)Oc1ccccc1)C(=O)OCc1ccccc1 (some centres undefined)
[1]
  EC50: 1.1 µM
[2]
  EC50: 1.1 µM
[3]
  EC50: 1.4 µM
[4]
  MCC: > 100 µM
[5]
  EC50: > 20 µM
[6]
  EC50: > 20 µM
